One may read the inhibition as the drop in the measured response relative to a control, in per cent. The term IC50 denotes the concentration at which inhibition is half-maximal. Broadly, the EC50 is the midpoint of the concentration-response curve.

Experimental findings from ChEMBL document CHEMBL1133709, “Acyclic analogues of deoxyadenosine 3',5'-bisphosphates as P2Y(1) receptor antagonists” (J Med Chem, 2000) are described below.

The source made the active and inactive calls. The rule behind the calls is not given here.

In test [1] the test system is Meleagris gallopavo. In words: Antagonism of PLC stimulation elicited by 30(nM) 2-Me SADP in turkey RBC. Set-up: concentration or dose not given beside the values. It is filed as functional. To be noted: dose or concentration not given here. An outline of the steps: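 Turkey erythrocytes labeled 18–24 h with 2-[3H]myo-inositol at 37 °C; ghost membranes with 1 μM GTPγS and test compound combined with 30 nM 2-MeSADP, 5 min at 30 °C, Hepes pH 7.0. [3H]inositol phosphates separated by anion exchange. IC50 for 50% inhibition of agonist response; at least three experiments, different membrane preparations, duplicate or triplicate assays.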

Test [2] in a line: Antagonism of PLC stimulation elicited by 10(nM) 2-Me SADP in turkey RBC. It is filed as functional, Meleagris gallopavo.
In test [3] the target is P2Y purinoceptor 1 (Meleagris gallopavo) (UniProt P49652). In words: P2Y purinoceptor 1 mediated PLC stimulation in turkey RBC, NE represents no effect. Summed up:
(§1)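 Compound alone added to [3H]inositol-labeled turkey erythrocyte ghosts (~175 μg protein) with 1 μM GTPγS in Hepes pH 7.0 medium, 5 min at 30 °C. Total [3H]inositol phosphates quantified by anion-exchange chromatography. EC50 from four-parameter logistic fit, 3–8 independent curves. Efficacy relative to a maximal 2-MeSADP concentration in the same experiment; NE = no effect at 100 μM.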

For test [4], the system named is Meleagris gallopavo. In words: Tested in vitro for effective concentration required for stimulation of phospholipase C (PLC) against [3H]inositol labeled Turkey Erythrocyte P2Y purinoceptor 1. It is filed as functional. Summed up:
as §1

Test [5] has as its target P2Y purinoceptor 1 (Meleagris gallopavo) (UniProt P49652). In words: In vitro agonistic activity was determined for stimulation of PLC at Turkey erythrocyte P2Y purinoceptor 1. It is filed as functional. Summed up:
as §1

P2Y purinoceptor 1 (Meleagris gallopavo), sequence (P49652 whole entry): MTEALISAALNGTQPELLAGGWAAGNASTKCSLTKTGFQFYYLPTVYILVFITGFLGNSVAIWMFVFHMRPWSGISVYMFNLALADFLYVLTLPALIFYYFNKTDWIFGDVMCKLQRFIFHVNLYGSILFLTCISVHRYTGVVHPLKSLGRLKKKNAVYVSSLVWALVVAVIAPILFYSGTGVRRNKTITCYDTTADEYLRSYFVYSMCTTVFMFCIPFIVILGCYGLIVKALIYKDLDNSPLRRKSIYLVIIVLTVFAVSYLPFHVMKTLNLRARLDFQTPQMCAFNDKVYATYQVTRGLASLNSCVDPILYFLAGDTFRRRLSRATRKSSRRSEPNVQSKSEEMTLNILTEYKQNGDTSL

Take `Nc1ncnc2c1ncn2CCC(COP(=O)(O)O)COP(=O)(O)O`: in the test on Meleagris gallopavo [1], the inhibition came to 63%. Besides, the concentration for half-maximal inhibition (IC50) in test [2] was greater than 50 µM. In addition, the PLC stimulation entry in test [3] is “inactive”.
`CNc1ncnc2c1ncn2C/C=C\CC(COP(=O)(O)O)COP(=O)(O)O` (stereo in doubt; 16) [listing 1 of 2 here] gave an inhibition with Meleagris gallopavo [1] of 54%. For the same compound, in test [3], the PLC stimulation result was “inactive”.
In the test with Meleagris gallopavo [1], `CNc1nc(Cl)nc2c1ncn2CC(=O)N(CCOP(=O)(O)O)CCOP(=O)(O)O` registered an inhibition of 89%. Further, inhibition in test [2] was half-maximal at 14 µM (IC50). Moreover, the PLC stimulation entry in test [3] is “inactive”.
The compound `CNc1ncnc2c1ncn2CCCCCC(COP(=O)(O)O)COP(=O)(O)O` yielded an inhibition in the test on Meleagris gallopavo [1] of 56%. The IC50 in test [2] is 100 µM. Moreover, the PLC stimulation entry in test [3] was “inactive”.
With `CNc1ncnc2c1ncn2C/C=C\CC(COP(=O)(O)O)COP(=O)(O)O` (stereo in doubt; 16) [listing 2 of 2 here], the midpoint of inhibition in test [2], the IC50, lay at 100 µM.
Take `CNc1nc(Cl)nc2c1ncn2CC(=O)Nc1cc(CP(=O)(O)O)cc(CP(=O)(O)O)c1`: the inhibition in the test on Meleagris gallopavo [1] is 94%. This compound also returned a 50% inhibitory concentration (IC50) in test [2] of 15.5 µM. In addition, the PLC stimulation result in test [3] is “inactive”.
As for `CNc1nc(Cl)nc2c1ncn2[C@H]1C[C@H](OP(=O)(O)O)[C@@H](COP(=O)(O)O)O1`, the inhibition with Meleagris gallopavo [1] amounted to 95%. In test [2], this compound showed an IC50 of 0.206 µM. The PLC stimulation result in test [3] was “inactive”.
Consider `CNc1ncnc2c1ncn2C/C=C\CC(COP(=O)(O)O)COP(=O)(O)O` (stereo in doubt; 15) [listing 1 of 2 here], for which the IC50 in test [2] was greater than 50 µM.
In the test on Meleagris gallopavo [1], `CNc1ncnc2c1ncn2CCCC(COP(=O)(O)O)COP(=O)(O)O` yielded an inhibition of 68%. The concentration for half-maximal inhibition (IC50) in test [2] was greater than 30 µM. For the same compound, the PLC stimulation entry in test [3] is “inactive”.
In the test with Meleagris gallopavo [1], `Nc1ncnc2c1ncn2[C@@H]1C[C@H](COP(=O)(O)O)[C@H](OP(=O)(O)O)C1` displayed an inhibition of 73%. The same compound displayed an IC50 in test [2] of 2.53 µM. Also, in the test on Meleagris gallopavo [4], the midpoint of the response, the EC50, lay at 7.21 µM. In addition, in test [5], the Increase was determined as 27%.
With `CNc1ncnc2c1ncn2CCC(COP(=O)(O)O)COP(=O)(O)O`, the inhibition in the test with Meleagris gallopavo [1] turned out to be 100%. This compound also yielded an IC50 in test [2] of 1.6 µM. Also, the PLC stimulation result in test [3] was “inactive”.
For `CNc1ncnc2c1ncn2CCCCC(COP(=O)(O)O)COP(=O)(O)O`, in the test on Meleagris gallopavo [1], the inhibition was found to be 65%. Moreover, the half-inhibitory concentration (IC50) in test [2] was greater than 50 µM. The PLC stimulation entry in test [3] is “inactive”.
Regarding `CNc1ncnc2c1ncn2[C@H]1C[C@H](OP(=O)(O)O)[C@@H](COP(=O)(O)O)O1`, the PLC stimulation result in test [3] was “inactive”.
For `Nc1ncnc2c1ncn2[C@H]1C[C@H](OP(=O)(O)O)[C@@H](COP(=O)(O)O)O1`, the inhibition in the test with Meleagris gallopavo [1] is 87%. Also, the midpoint of inhibition in test [2], the IC50, lay at 5.76 µM. Moreover, the 50% effective concentration (EC50) in the test on Meleagris gallopavo [4] was determined as 6.29 µM.
Compound `CNc1nc(Cl)nc2c1ncn2CCC(COP(=O)(O)O)COP(=O)(O)O` yielded an inhibition in the test with Meleagris gallopavo [1] of 99%. The IC50 in test [2] came out at 0.84 µM. The PLC stimulation result in test [3] was “inactive”.
In the same order, the values of `Nc1nc(Cl)nc2c1ncn2CCC(COP(=O)(O)O)COP(=O)(O)O` are 94%, 7.57 µM and “inactive”.
For the compound `CNc1ncnc2c1ncn2[C@@H]1C[C@H](COP(=O)(O)O)[C@H](OP(=O)(O)O)C1`, the inhibition in the test on Meleagris gallopavo [1] amounted to 99%. The IC50 in test [2] was 0.331 µM. Moreover, the PLC stimulation result in test [3] is “inactive”.
On the same counts, the results for `CNc1nc(Cl)nc2c1ncn2[C@@H]1C[C@H](COP(=O)(O)O)[C@H](OP(=O)(O)O)C1` are 95%, 0.206 µM and “inactive”.
Consider `CNc1ncnc2c1ncn2C/C=C\CC(COP(=O)(O)O)COP(=O)(O)O` (stereo in doubt; 15) [listing 2 of 2 here], for which, in the test on Meleagris gallopavo [1], the inhibition is 77%. In test [3], the PLC stimulation entry was “inactive”.
